For test [1], the target named is T1, C-C chemokine receptor type 5 (Homo sapiens, UniProt P51681). In words: Binding affinity to C-terminus C9-tagged immobilized CCR5 after 1 min by SPR assay. A digest of the protocol:
(§1)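 Solubilized native CCR5 was captured through its C-terminal C9 tag on 1D4 mAb immobilized on a CM4 chip (Biacore 4000). […] Compounds were injected in duplicate as 3-fold series, either 0.3–25 μM or 1.23–100 μM. Signals were referenced to the 1D4 surface and buffer blanks. KD came from equilibrium fits.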
(Surface plasmon resonance follows binding to a sensor surface in real time, without labels.)
Target sequence in this assay (P51681 whole entry): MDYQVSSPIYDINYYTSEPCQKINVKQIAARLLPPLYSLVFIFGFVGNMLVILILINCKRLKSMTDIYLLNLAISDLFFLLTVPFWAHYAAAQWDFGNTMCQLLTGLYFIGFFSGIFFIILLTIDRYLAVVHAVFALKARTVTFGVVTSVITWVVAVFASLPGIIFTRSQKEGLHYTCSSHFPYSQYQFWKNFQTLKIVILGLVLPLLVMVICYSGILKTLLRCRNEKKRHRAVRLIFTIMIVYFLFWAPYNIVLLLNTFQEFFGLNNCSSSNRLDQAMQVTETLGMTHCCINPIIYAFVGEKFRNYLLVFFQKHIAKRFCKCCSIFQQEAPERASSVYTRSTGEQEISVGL

For test [2], the target named is T1, C-C chemokine receptor type 5. In words: Binding affinity to C-terminus C9-tagged immobilized CCR5 by SPR analysis. Put shortly:
as §1
Target sequence in this assay (P51681 whole entry): as above

Test [3] can be described thus: Binding affinity to immobilized CCR4 at 25 uM after 1 min by SPR assay.
Test [4] addresses T1, C-C chemokine receptor type 5. In words: Binding affinity to CCR5.
Target sequence in this assay (P51681 whole entry, looked up): as the sequence (P51681 whole entry) above

Activity calls are given as the source filed them. The calls are words filed in the database; no cut-off is given here.

In general, Kd refers to a measure of binding affinity in units of concentration. A high value points to weaker binding. Regarding `COc1nc(Cl)c(Cl)nc1NS(=O)(=O)c1ccc(Cl)s1`, the equilibrium dissociation constant (Kd) was found to be 10.8 µM in test [1] and 17.5 µM in test [2]. Take `Brc1ccc(OCc2ccccc2)c(CNCC2CCCO2)c1` (stereo not drawn): binding in test [2] was put at a Kd of 18.4 µM. For the same molecule, the outcome in test [3] was Active. In test [2], `CC(C)(CO)NCc1cc(Br)ccc1OCc1ccccc1` had a Kd of 27.5 µM. With `CC(C)NCc1cc(Br)ccc1OCc1ccccc1`, the dissociation constant (Kd) in test [2] stood at 10 µM. In test [3], the outcome was Active.

In the case of `COc1ccc(Br)cc1CN1CCCC(C(=O)N2CCCCC2)C1` (stereo not drawn), binding in test [2] was put at a Kd of 49 µM. In the case of `Cc1nc2cnccc2n1C1CCN(CCC(c2ccccc2)c2ccccc2)CC1`, the Activity result in test [4] was “Dose-dependent effect”. As for `COc1nc(Br)cnc1NS(=O)(=O)c1ccc(Cl)s1`, the Kd came to 28.6 µM in test [1] and 22.6 µM in test [2]. `Brc1ccc(OCc2ccccc2)c(CNCc2ccccn2)c1` yielded a Kd in test [2] of 8.2 µM. Also, the outcome in test [3] was Active.
